Reference: ChEMBL document CHEMBL1240345 (Nat Chem Biol, 2009)
Calls of active or inactive are those of the source. The calls are words filed in the database; no cut-off is given here.

How the values were obtained:
[1] = target: T1, Dual specificity protein phosphatase 6 (Homo sapiens) (UniProt Q16828); assay: Inhibition of Myc-tagged human Dusp6 expressed in TPA-induced human HeLa cells assessed as decrease in dephosphorylation of pERK measured at 100 uM by immunostaining; type: cell-based
T1 sequence (whole entry): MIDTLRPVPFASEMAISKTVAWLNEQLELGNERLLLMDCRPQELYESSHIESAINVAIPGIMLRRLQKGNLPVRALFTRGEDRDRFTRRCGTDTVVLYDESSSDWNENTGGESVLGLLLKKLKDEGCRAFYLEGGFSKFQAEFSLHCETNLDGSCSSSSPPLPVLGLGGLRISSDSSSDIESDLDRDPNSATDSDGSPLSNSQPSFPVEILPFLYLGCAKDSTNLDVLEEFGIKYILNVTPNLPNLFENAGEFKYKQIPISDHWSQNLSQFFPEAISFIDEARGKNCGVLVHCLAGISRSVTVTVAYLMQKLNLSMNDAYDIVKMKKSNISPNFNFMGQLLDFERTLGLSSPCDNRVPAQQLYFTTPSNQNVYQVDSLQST

[2] = target: T2, Dual specificity protein phosphatase 1 (Homo sapiens) (UniProt P28562); assay: Inhibition of Myc-tagged human Dusp1 expressed in TPA-induced human HeLa cells assessed as decrease in dephosphorylation of pERK measured at 100 uM by immunostaining; type: cell-based
T2 sequence (whole entry): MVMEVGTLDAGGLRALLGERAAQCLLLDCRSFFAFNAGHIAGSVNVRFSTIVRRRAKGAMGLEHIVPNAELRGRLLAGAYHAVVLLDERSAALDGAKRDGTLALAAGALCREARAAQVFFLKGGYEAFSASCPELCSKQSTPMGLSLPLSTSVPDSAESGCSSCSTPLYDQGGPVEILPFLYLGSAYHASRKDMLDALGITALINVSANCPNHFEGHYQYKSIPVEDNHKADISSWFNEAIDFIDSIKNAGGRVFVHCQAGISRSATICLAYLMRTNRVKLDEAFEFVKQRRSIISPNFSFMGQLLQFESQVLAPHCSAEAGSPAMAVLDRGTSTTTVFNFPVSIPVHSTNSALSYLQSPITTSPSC

Danio rerio [3] = species on record: Danio rerio; assay: Induction of cardiac tissue expansion in larval stage Tg(dusp:EGFP)pt6 zebrafish embryo after 8 hrs; type: functional, tissue-based
[4] = target: T3, Dual specificity protein phosphatase 6 (Homo sapiens, UniProt Q16828); assay: Inhibition of Myc-tagged human Dusp6 expressed in TPA-induced human HeLa cells assessed as decrease in dephosphorylation of pERK measured by immunostaining; type: cell-based
T3 sequence (Q16828 whole entry): T1 sequence (whole entry)
Method in brief: (§1)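 HeLa cells (2,000 per collagen-coated well; DMEM, 10% FBS, 37°C, 5% CO2) were transfected with human c-Myc-Dusp1 or c-Myc-Dusp6. After 20 h, quadruplicate wells received ten two-fold concentrations of compound for 15 min, then TPA (500 ng/ml) for 15 min. Cells were fixed and immunostained for pERK and c-Myc, and 1000 Myc-gated cells were imaged. pERK restoration was expressed as Kolmogorov-Smirnov values normalized to vehicle-treated transfected wells. Six independent experiments were run.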

[5] = target: T1, Dual specificity protein phosphatase 6 (Homo sapiens); assay: Inhibition of Dusp6 in 10-somite stage Tg(dusp:EGFP)pt6 zebrafish assessed as increase in dusp6 FGF target gene expression in tailbud at 10 uM by RT-PCR
[6] = target: T1, Dual specificity protein phosphatase 6 (Homo sapiens); assay: Inhibition of Dusp6 in Tg(dusp:EGFP)pt6 zebrafish assessed as increase in engrailed 2b in prospective mid-hindbrain boundary at 10 uM by RT-PCR
[7] = Increase in transcription factor nkx2.5 gene in Tg(dusp:EGFP)pt6 zebrafish embryo anterior lateral plate mesoderm; type: functional, Danio rerio
[8] = target: T4, Dual specificity protein phosphatase 1 (Homo sapiens, UniProt P28562); assay: Inhibition of Myc-tagged human Dusp1 expressed in TPA-induced human HeLa cells assessed as decrease in dephosphorylation of pERK measured by immunostaining; type: cell-based; method in brief: as §1
T4 sequence (P28562 whole entry): T2 sequence (whole entry)

Danio rerio [9] = species on record: Danio rerio; assay: Increase in cardiac cmlc2 expression in 18-somite stage Tg(dusp:EGFP)pt6 zebrafish embryo
[10] = target: T1, Dual specificity protein phosphatase 6 (Homo sapiens); assay: Inhibition of Dusp6 in 1-cell stage Tg(dusp:EGFP)pt6 zebrafish embryos injected with XFD mRNA assessed as sef gene expression restoring at 5 uM
Method in brief: (§2)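 Embryos were injected at the 1-2 cell stage with 500 pg of spry4 or XFD mRNA. They were exposed to 5 μM compound at the 1000-cell stage and fixed at shield stage. sef expression was then assessed by in situ hybridization.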

[11] = target: T1, Dual specificity protein phosphatase 6 (Homo sapiens); assay: Inhibition of Dusp6 basal phosphatase activity using 3-o-methylfluoro-rescein phosphate substrate in presence of ERK protein; conditions: concentration not given here
Method in brief: (§3)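 Recombinant Dusp6 activity was followed as dephosphorylation of the small-molecule substrate 3-O-methylfluorescein phosphate, with or without ERK2 present to stimulate catalysis.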

Danio rerio [12] = species on record: Danio rerio; assay: Inhibition of dusp4 gene expression in Tg(dusp:EGFP)pt6 zebrafish embryos; type: functional; conditions: Embryo
Danio rerio [13] = species on record: Danio rerio; assay: Increase in cardiac hand2 expression in 10-somite stage Tg(dusp:EGFP)pt6 zebrafish embryo; type: functional
[14] = target: T1, Dual specificity protein phosphatase 6 (Homo sapiens); assay: Inhibition of Dusp6 in Tg(dusp:EGFP)pt6 zebrafish embryo assessed as reduction in scl gene expression; conditions: concentration not given here
[15] = target: T5, M-phase inducer phosphatase 2 (Homo sapiens, UniProt P30305); assay: Inhibition of Cdc25B
T5 sequence (P30305 whole entry): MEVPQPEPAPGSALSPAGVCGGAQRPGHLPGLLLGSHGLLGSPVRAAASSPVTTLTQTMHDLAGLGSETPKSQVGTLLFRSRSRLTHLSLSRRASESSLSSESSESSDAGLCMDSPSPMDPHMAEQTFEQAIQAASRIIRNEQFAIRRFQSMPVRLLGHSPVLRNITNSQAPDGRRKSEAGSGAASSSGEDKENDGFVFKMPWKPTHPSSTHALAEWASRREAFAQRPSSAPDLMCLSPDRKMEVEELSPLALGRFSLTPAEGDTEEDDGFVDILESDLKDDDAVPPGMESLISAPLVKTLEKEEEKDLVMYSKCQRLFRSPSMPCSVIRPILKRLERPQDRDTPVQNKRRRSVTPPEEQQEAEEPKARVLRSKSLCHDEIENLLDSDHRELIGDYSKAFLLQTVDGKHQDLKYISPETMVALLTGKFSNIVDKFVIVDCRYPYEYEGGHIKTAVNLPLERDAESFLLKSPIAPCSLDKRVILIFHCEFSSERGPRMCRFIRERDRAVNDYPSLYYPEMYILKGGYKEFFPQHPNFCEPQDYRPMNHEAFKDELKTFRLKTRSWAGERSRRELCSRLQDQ

[16] = target: T6, Tyrosine-protein phosphatase non-receptor type 1 (Homo sapiens, UniProt P18031); assay: Inhibition of PTP1B
T6 sequence (P18031 whole entry): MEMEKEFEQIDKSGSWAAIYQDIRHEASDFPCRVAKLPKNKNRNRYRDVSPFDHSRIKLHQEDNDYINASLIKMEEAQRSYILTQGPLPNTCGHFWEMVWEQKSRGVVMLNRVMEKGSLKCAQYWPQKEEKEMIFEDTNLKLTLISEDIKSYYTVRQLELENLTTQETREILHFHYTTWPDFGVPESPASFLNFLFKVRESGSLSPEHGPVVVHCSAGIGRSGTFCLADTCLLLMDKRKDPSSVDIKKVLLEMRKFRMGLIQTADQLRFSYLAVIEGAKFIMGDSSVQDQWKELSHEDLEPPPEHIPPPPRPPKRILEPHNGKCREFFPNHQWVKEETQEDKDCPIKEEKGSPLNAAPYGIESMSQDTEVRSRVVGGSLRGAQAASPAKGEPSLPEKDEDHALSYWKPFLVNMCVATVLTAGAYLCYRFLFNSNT

[17] = target: T1, Dual specificity protein phosphatase 6 (Homo sapiens); assay: Inhibition of Dusp6 in Tg(dusp:EGFP)pt6 zebrafish assessed as increase in spry4 gene expression at 10 uM by RT-PCR
Danio rerio [18] = species on record: Danio rerio; assay: Inhibition of dusp22a gene expression in Tg(dusp:EGFP)pt6 zebrafish embryos; type: functional; conditions: Embryo
[19] = target: T1, Dual specificity protein phosphatase 6 (Homo sapiens); assay: Inhibition of Dusp6 basal phosphatase activity using 3-o-methylfluoro-rescein phosphate substrate; method in brief: as §3
[20] = Increase in transcription factor gata4 gene in Tg(dusp:EGFP)pt6 zebrafish embryo anterior lateral plate mesoderm; type: functional, Danio rerio
[21] = target: T1, Dual specificity protein phosphatase 6 (Homo sapiens); assay: Inhibition of Dusp6 in Tg(dusp:EGFP)pt6 zebrafish embryo assessed as reduction in etv2 gene expression
[22] = target: T1, Dual specificity protein phosphatase 6 (Homo sapiens); assay: Inhibition of Dusp6 in 1-somite stage Tg(dusp:EGFP)pt6 zebrafish assessed as increase in dusp6 FGF target gene expression in tailbud at 10 uM by RT-PCR
[23] = target: T1, Dual specificity protein phosphatase 6 (Homo sapiens); assay: Inhibition of Dusp6 in Tg(dusp:EGFP)pt6 zebrafish assessed as increase in il17rd gene expression at 10 uM by RT-PCR
Danio rerio [24] = species on record: Danio rerio; assay: Inhibition of dusp1 gene expression in Tg(dusp:EGFP)pt6 zebrafish embryos; type: functional; conditions: Embryo
[25] = target: T1, Dual specificity protein phosphatase 6 (Homo sapiens); assay: Inhibition of Dusp6 in 1-cell stage Tg(dusp:EGFP)pt6 zebrafish embryos injected with spry4 mRNA assessed as sef gene expression restoring at 5 uM; method in brief: as §2
[26] = target: T1, Dual specificity protein phosphatase 6 (Homo sapiens); assay: Inhibition of Dusp6 in 1-somite stage Tg(dusp:EGFP)pt6 zebrafish assessed as increase in dusp6 FGF target gene expression in mid-hindbrain boundary at 10 uM by RT-PCR
[27] = target: T1, Dual specificity protein phosphatase 6 (Homo sapiens); assay: Inhibition of […] in Tg(dusp:EGFP);ace mutant zebrafish assessed as increase in FGF-signaling mediated d2EGFP fluorescence in mid-hindbrain boundary at 10 uM after 2 hrs
Danio rerio [28] = species on record: Danio rerio; assay: Inhibition of dusp7 gene expression in Tg(dusp:EGFP)pt6 zebrafish embryos; type: functional; conditions: Embryo
[29] = target: T1, Dual specificity protein phosphatase 6 (Homo sapiens); assay: Inhibition of Dusp6 in 10-somite stage Tg(dusp:EGFP)pt6 zebrafish assessed as increase in dusp6 FGF target gene expression in rhombomere 4 at 10 uM by RT-PCR
[30] = target: T1, Dual specificity protein phosphatase 6 (Homo sapiens); assay: Inhibition of Dusp6 in 10-somite stage Tg(dusp:EGFP)pt6 zebrafish assessed as increase in dusp6 FGF target gene expression in mid-hindbrain boundary at 10 uM by RT-PCR
[31] = target: T1, Dual specificity protein phosphatase 6 (Homo sapiens); assay: Inhibition of Dusp6 basal phosphatase activity using 3-o-methylfluoro-rescein phosphate substrate at 10:1 enzyme to ERK protein ration; conditions: concentration not given here
Danio rerio [32] = species on record: Danio rerio; assay: Increase in cardiac myl7 expression in 18-somite stage Tg(dusp:EGFP)pt6 zebrafish embryo
[33] = target: T1, Dual specificity protein phosphatase 6 (Homo sapiens); assay: Inhibition of Dusp6 in Tg(dusp:EGFP)pt6 zebrafish assessed as increase in FGF-signaling mediated d2EGFP fluorescence at 10 uM after 2 hrs
Method in brief: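 Tg(dusp6:EGFP)pt6 embryos from natural crosses were raised at 28.5°C to 24 hpf, then placed five per well in E3. Compound was added at 10 μM in 0.5% DMSO, with 0.5% DMSO as vehicle control. d2EGFP intensity was scored visually against vehicle-treated embryos. Assays were run three times, and at least four of five embryos had to share the phenotype.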

[34] = target: Dual specificity protein phosphatase 3 (Homo sapiens, UniProt P51452); assay: Inhibition of Dusp3/VHR
[35] = target: T7, Dual specificity protein phosphatase 5 (Homo sapiens) (UniProt Q16690); assay: Inhibition of Dusp5
T7 sequence (whole entry): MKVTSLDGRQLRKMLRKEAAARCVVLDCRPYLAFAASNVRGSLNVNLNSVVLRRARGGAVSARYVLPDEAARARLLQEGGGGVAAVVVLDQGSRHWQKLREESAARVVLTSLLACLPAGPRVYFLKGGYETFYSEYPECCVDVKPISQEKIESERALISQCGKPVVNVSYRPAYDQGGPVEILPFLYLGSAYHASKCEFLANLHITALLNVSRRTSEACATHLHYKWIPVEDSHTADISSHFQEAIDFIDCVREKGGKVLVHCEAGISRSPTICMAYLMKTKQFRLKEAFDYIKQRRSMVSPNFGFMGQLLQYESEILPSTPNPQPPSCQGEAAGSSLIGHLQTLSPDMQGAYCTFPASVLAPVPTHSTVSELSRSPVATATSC

Danio rerio [36] = species on record: Danio rerio; assay: Inhibition of dusp5 gene expression in Tg(dusp:EGFP)pt6 zebrafish embryos; type: functional; conditions: Embryo
[37] = target: T1, Dual specificity protein phosphatase 6 (Homo sapiens); assay: Inhibition of Dusp6 in 1-somite stage Tg(dusp:EGFP)pt6 zebrafish assessed as increase in dusp6 FGF target gene expression in rhombomere 4 at 10 uM by RT-PCR

Chain of Dual specificity protein phosphatase 3 (P51452 whole entry): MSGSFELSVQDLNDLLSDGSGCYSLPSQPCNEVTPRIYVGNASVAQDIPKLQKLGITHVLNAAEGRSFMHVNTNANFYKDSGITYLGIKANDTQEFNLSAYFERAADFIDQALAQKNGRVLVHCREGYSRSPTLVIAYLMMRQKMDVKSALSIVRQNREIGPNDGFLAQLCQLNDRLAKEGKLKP

## O=C1CC(NC2CCCCC2)c2ccccc21 (stereo not drawn)
[1]
  inhibition: inactive
[2]
  inhibition: inactive

## O=C1/C(=C/c2ccccc2)C(NC2CCCCC2)c2ccccc21 (stereo not drawn)
Danio rerio [3]
  Activity: Active
[4]
  IC50: 12.3 µM
[5]
  inhibition: Active
[6]
  inhibition: Active
[7]
  Activity: 91%
[8]
  IC50: 11.5 µM
Danio rerio [9]
  Activity: 81%
[10]
  inhibition: inactive
[11]
  inhibition: 57%
Danio rerio [12]
  inhibition: Active
Danio rerio [13]
  Activity: 32%
[14]
  inhibition: 93%
[15]
  IC50: Not Active
[16]
  IC50: Not Active
[17]
  inhibition: Active
Danio rerio [18]
  inhibition: Active
[19]
  inhibition: inactive
[20]
  Activity: 81%
[21]
  inhibition: Active
[22]
  inhibition: Active
[1]
  inhibition: Active
[23]
  inhibition: Active
Danio rerio [24]
  inhibition: Active
[25]
  inhibition: inactive
[26]
  inhibition: Active
[27]
  inhibition: inactive
Danio rerio [28]
  inhibition: Active
[29]
  inhibition: Active
[30]
  inhibition: Active
[31]
  inhibition: 30%
Danio rerio [32]
  Activity: 81%
[33]
  inhibition: Dose-dependent effect
[34]
  IC50: Not Active
[35]
  inhibition: inactive
Danio rerio [36]
  inhibition: Active
[37]
  inhibition: Active
